Source: ChEMBL document CHEMBL3853295, “Design and synthesis of novel pyrazolo[1,5-a]pyrimidine derivatives bearing nitrogen mustard moiety and evaluation of their antitumor activity in vitro and in vivo” (Eur J Med Chem, 2016)

Experiments:
Format in all cases: functional, cell-based
[1] = Cytotoxicity against human MCF7 cells after 72 hrs by MTT assay; conditions: MCF7, 72 h
In short: (§1)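 Cells cultured in DMEM or RPMI 1640 with 10% FBS. Seeded at about 2 × 10^3 per well and grown 24 h at 37 °C, 5% CO2. Compounds added at final 0.1–1000 uM for 72 h, 5 wells per concentration. MTT added for 4 h at 37 °C, then lysis overnight. Absorbance read at 570 nm against a 650 nm reference; IC50 calculated.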

[2] = Cytotoxicity against human HepG2 cells after 72 hrs by MTT assay; conditions: HepG2, 72 h; in short: as §1
[3] = Cytotoxicity against human A549 cells after 72 hrs by MTT assay; conditions: A549, 72 h; in short: as §1
[4] = Cytotoxicity against human SH-SY5Y cells after 72 hrs by MTT assay; in short: as §1
[5] = Cytotoxicity against human DU145 cells after 72 hrs by MTT assay; conditions: DU-145, 72 h; in short: as §1

| Compound | IC50 [1] [µM] | IC50 [2] [µM] | IC50 [3] [µM] | IC50 [4] [µM] | IC50 [5] [µM] |
| --- | --- | --- | --- | --- | --- |
| N#Cc1cnn2c(Nc3ccccc3Cl)cc(CN(CCCl)CCCl)nc12 | > 100 | > 100 | > 100 | > 100 | > 100 |
| CC1CCN(Cc2cc(Nc3cccc(N(CCCl)CCCl)c3)n3ncc(C#N)c3n2)CC1 | > 100 | 33.8 | 35.9 | 25.9 | 55.8 |
| Cc1cc(Nc2cc(CN(CCCl)CCCl)nc3c(C#N)cnn23)ccc1F | 38 | 39 | 75 | 77.9 | 76.1 |
| N#Cc1cnn2c(Nc3ccc(F)cc3)cc(CN(CCCl)CCCl)nc12 | 77.5 | 64.2 | > 100 | > 100 | 84.4 |
| CCOC(=O)c1ccc(Nc2cc(CN(CCCl)CCCl)nc3c(C#N)cnn23)cc1 | 26.4 | 52.1 | 85.4 | 64.4 | 37.3 |
| N#Cc1cnn2c(Nc3cccc(F)c3)cc(CN(CCCl)CCCl)nc12 | > 100 | 67.2 | > 100 | > 100 | > 100 |
| COc1cc(Nc2cc(CN(CCCl)CCCl)nc3c(C#N)cnn23)cc(OC)c1 | > 100 | > 100 | > 100 | > 100 | > 100 |
| N#Cc1cnn2c(Nc3ccc(F)c(C(F)(F)F)c3)cc(CN(CCCl)CCCl)nc12 | 75.1 | > 100 | > 100 | > 100 | > 100 |
| CCOC(=O)C1CCN(Cc2cc(Nc3cccc(N(CCCl)CCCl)c3)n3ncc(C#N)c3n2)CC1 | > 100 | 88.1 | > 100 | > 100 | > 100 |
| CCN1CCN(Cc2cc(Nc3cccc(N(CCCl)CCCl)c3)n3ncc(C#N)c3n2)CC1 | 23.9 | 16.6 | 16.5 | 22.7 | 44.1 |
| CN(C)Cc1cc(Nc2cccc(N(CCCl)CCCl)c2)n2ncc(C#N)c2n1 | 54.6 | 33.6 | 39.8 | 40.8 | 59.3 |
| N#Cc1cnn2c(Nc3ccc(N(CCCl)CCCl)cc3)cc(CN3CCC(O)CC3)nc12 | 20.4 | 9.11 | 20.6 | 13.7 | 20.9 |
| N#Cc1cnn2c(Nc3ccc(N(CCCl)CCCl)cc3)cc(CN3CCC(CO)CC3)nc12 | 16.2 | 8.54 | 12.8 | 11.5 | 26.8 |
